{
  "source": "ChEMBL document CHEMBL4610112",
  "about": "“Novel Pyrrolopyridone Bromodomain and Extra-Terminal Motif (BET) Inhibitors Effective in Endocrine-Resistant ER+ Breast Cancer with Acquired Resistance to Fulvestrant and Palbociclib” (J Med Chem, 2020)",
  "key": {"[1]": {"test": "Growth inhibition of fulvestrant-resistant human MCF7:CFR cells measured after 5 days by Hoechst 33342 dye based imaging analysis", "assay_type": "functional, cell-based", "conditions": "120 h", "how_it_was_run": "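MCF-7:CFR cells kept 2 days in phenol red-free RPMI 1640 with 10% charcoal–dextran FBS, then seeded at 2000 cells/well. Single treatment at 0.1 nM–10 μM (0.1% DMSO final) for 5 days. Nuclei stained with Hoechst 33342 and counted by imaging. Survival normalized to DMSO (100%) and JQ1 3 μM (0%). Mean ± SEM from at least two passages, triplicates in each.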"}, "[2]": {"target": "ATPase family AAA domain-containing protein 2 (Homo sapiens, UniProt Q6PL18)", "sequence (Q6PL18 whole entry, the tested form may be a part)": "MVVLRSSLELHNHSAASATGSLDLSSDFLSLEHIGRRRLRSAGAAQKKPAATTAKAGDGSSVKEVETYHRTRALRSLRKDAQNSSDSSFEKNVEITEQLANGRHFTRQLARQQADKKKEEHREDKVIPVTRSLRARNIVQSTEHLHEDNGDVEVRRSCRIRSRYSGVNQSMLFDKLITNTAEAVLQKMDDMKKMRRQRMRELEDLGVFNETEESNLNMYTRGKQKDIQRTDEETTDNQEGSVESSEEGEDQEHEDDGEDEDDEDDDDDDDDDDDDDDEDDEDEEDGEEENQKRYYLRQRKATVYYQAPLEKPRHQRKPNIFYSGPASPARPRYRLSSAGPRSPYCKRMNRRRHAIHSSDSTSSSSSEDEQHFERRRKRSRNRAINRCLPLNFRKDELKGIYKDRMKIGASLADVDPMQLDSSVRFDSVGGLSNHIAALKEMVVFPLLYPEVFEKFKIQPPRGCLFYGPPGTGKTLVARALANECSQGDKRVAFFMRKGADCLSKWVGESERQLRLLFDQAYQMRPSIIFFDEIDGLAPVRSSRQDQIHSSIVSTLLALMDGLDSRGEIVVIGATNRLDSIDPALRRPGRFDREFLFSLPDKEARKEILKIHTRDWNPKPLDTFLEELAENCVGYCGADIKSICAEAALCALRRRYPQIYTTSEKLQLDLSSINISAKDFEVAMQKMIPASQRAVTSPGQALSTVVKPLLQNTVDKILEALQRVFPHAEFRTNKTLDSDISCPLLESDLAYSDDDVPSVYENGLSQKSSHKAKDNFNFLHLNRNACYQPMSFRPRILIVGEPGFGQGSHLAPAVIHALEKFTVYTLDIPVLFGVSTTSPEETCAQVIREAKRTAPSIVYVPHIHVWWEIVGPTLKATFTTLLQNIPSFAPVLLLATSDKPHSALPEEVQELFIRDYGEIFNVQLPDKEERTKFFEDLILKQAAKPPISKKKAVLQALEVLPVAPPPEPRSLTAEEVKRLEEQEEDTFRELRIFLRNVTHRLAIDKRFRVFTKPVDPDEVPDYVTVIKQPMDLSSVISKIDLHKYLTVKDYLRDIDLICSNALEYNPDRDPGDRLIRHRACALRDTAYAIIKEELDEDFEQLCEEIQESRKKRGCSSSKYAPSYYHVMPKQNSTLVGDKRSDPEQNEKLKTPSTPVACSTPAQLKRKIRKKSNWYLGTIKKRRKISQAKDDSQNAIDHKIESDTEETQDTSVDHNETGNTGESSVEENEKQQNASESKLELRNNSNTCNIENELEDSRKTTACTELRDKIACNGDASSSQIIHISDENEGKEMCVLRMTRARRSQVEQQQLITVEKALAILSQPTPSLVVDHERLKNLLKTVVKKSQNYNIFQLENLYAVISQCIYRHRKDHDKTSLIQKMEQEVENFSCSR", "test": "Binding affinity to human partial length ATAD2A (Q981 to R1108 residues) expressed in bacterial expression system by BROMOscan assay", "how_it_was_run": "(§1)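 BROMOscan panel of 40 bromodomains. Kd for DNA-tagged bromodomains determined by competition against an immobilized proprietary reference ligand.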"}, "[3]": {"target": "ATPase family AAA domain-containing protein 2B (Homo sapiens, UniProt Q9ULI0)", "test": "Binding affinity to human partial length ATAD2B (Q955 to R1082 residues) expressed in bacterial expression system by BROMOscan assay", "how_it_was_run": "as §1"}, "[4]": {"target": "Bromodomain adjacent to zinc finger domain protein 2B (Homo sapiens, UniProt Q9UIF8)", "test": "Binding affinity to human partial length BAZ2B (S2054 to S2168 residues) expressed in bacterial expression system by BROMOscan assay", "how_it_was_run": "as §1"}, "[5]": {"target": "Bromodomain-containing protein 7 (Homo sapiens, UniProt Q9NPI1)", "sequence (Q9NPI1 whole entry, the tested form may be a part)": "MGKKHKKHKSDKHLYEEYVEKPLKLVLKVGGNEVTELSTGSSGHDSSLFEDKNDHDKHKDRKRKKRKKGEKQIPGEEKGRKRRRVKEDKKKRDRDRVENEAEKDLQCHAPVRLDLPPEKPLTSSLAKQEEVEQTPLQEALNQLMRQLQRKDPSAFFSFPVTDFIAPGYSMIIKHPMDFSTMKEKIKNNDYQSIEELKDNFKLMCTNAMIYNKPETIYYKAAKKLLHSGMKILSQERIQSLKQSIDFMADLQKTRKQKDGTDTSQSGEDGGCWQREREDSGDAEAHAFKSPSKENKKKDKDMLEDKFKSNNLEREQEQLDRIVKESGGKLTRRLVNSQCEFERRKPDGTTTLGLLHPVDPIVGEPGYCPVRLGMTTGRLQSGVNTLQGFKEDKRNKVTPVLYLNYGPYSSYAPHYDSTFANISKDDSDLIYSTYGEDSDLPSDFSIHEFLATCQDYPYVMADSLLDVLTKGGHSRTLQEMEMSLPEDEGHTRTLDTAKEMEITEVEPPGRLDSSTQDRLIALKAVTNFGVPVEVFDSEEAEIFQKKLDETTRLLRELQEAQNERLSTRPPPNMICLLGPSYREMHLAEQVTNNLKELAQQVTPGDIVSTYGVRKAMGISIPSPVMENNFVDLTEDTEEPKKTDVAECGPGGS", "test": "Binding affinity to human partial length BRD7 (L125 to R254 residues) expressed in mammalian expression system by BROMOscan assay", "how_it_was_run": "as §1"}, "[6]": {"target": "Bromodomain-containing protein 8 (Homo sapiens, UniProt Q9H0E9)", "test": "Binding affinity to human partial length BRD8 BD2 (D1095 to F1235 residues) expressed in mammalian expression system BROMOscan assay", "how_it_was_run": "as §1"}, "[7]": {"target": "Bromodomain and PHD finger-containing protein 3 (Homo sapiens, UniProt Q9ULD4)", "test": "Binding affinity to human partial length BRPF3 (E588 to G701 residues) expressed in bacterial expression system by BROMOscan assay", "how_it_was_run": "as §1"}, "[8]": {"target": "Nucleosome-remodeling factor subunit BPTF (Homo sapiens, UniProt Q12830)", "test": "Binding affinity to human partial length FALZ (S2791 to H2911 residues) expressed in bacterial expression system by BROMOscan assay", "how_it_was_run": "as §1"}, "[9]": {"target": "Histone acetyltransferase KAT2A (Homo sapiens, UniProt Q92830)", "test": "Binding affinity to human partial length GCN5L2 (E726 to K837 residues) expressed in bacterial expression system by BROMOscan assay", "how_it_was_run": "as §1"}, "[10]": {"target": "Protein polybromo-1 (Homo sapiens, UniProt Q86U86)", "test": "Binding affinity to human partial length PBRM1 bromodomain 2 (S178 to E291 residues) expressed in bacterial expression system by BROMOscan assay", "how_it_was_run": "as §1"}, "[11]": {"target": "Histone acetyltransferase KAT2B (Homo sapiens, UniProt Q92831)", "test": "Binding affinity to human partial length PCAF (G715 to D831 residues) expressed in bacterial expression system by BROMOscan assay", "how_it_was_run": "as §1"}, "[12]": {"target": "SWI/SNF-related matrix-associated actin-dependent regulator of chromatin subfamily A member 2 (Homo sapiens, UniProt P51531)", "test": "Binding affinity to human partial length SMARCA2 (S1377 to Q1486 residues) expressed in bacterial expression system by BROMOscan assay", "how_it_was_run": "as §1"}, "[13]": {"target": "SWI/SNF-related matrix-associated actin-dependent regulator of chromatin subfamily A member 4 (Homo sapiens, UniProt P51532)", "test": "Binding affinity to human partial length SMARCA4 (A1448 to S1575 residues) expressed in bacterial expression system by BROMOscan assay", "how_it_was_run": "as §1"}, "[14]": {"target": "Transcription intermediary factor 1-alpha (Homo sapiens, UniProt O15164)", "sequence (O15164 whole entry, the tested form may be a part)": "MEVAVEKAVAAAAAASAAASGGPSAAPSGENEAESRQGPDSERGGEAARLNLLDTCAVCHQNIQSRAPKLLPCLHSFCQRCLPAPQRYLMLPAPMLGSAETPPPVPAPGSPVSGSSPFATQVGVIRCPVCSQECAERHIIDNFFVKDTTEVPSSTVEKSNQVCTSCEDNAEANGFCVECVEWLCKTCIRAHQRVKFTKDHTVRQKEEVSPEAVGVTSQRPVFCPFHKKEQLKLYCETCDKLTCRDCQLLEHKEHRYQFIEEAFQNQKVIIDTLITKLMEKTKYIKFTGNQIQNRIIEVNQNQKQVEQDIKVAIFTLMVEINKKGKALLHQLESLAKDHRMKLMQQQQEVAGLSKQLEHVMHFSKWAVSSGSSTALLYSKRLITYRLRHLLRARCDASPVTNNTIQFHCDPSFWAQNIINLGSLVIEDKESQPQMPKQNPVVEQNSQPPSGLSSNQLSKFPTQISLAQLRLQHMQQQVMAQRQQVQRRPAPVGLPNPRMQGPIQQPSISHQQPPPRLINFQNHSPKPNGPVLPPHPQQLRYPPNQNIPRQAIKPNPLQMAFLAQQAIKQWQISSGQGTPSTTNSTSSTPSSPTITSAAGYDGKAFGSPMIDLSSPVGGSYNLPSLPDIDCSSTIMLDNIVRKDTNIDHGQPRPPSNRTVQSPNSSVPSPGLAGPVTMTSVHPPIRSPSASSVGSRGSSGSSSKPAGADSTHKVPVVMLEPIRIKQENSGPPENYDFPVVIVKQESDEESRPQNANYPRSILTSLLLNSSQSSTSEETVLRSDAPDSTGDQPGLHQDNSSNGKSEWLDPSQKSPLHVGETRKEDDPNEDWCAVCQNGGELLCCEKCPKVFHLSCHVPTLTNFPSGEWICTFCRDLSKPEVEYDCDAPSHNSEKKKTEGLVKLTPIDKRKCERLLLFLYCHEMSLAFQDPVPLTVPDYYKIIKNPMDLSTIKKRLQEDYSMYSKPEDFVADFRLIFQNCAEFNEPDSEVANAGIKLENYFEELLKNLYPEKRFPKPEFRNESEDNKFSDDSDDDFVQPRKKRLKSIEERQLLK", "test": "Binding affinity to human partial length TRIM24 phd bromodomain (P790 to P977 residues) expressed in bacterial expression system by BROMOscan assay", "how_it_was_run": "as §1"}, "[15]": {"target": "E3 ubiquitin-protein ligase TRIM33 (Homo sapiens, UniProt Q9UPN9)", "sequence (Q9UPN9 whole entry, the tested form may be a part)": "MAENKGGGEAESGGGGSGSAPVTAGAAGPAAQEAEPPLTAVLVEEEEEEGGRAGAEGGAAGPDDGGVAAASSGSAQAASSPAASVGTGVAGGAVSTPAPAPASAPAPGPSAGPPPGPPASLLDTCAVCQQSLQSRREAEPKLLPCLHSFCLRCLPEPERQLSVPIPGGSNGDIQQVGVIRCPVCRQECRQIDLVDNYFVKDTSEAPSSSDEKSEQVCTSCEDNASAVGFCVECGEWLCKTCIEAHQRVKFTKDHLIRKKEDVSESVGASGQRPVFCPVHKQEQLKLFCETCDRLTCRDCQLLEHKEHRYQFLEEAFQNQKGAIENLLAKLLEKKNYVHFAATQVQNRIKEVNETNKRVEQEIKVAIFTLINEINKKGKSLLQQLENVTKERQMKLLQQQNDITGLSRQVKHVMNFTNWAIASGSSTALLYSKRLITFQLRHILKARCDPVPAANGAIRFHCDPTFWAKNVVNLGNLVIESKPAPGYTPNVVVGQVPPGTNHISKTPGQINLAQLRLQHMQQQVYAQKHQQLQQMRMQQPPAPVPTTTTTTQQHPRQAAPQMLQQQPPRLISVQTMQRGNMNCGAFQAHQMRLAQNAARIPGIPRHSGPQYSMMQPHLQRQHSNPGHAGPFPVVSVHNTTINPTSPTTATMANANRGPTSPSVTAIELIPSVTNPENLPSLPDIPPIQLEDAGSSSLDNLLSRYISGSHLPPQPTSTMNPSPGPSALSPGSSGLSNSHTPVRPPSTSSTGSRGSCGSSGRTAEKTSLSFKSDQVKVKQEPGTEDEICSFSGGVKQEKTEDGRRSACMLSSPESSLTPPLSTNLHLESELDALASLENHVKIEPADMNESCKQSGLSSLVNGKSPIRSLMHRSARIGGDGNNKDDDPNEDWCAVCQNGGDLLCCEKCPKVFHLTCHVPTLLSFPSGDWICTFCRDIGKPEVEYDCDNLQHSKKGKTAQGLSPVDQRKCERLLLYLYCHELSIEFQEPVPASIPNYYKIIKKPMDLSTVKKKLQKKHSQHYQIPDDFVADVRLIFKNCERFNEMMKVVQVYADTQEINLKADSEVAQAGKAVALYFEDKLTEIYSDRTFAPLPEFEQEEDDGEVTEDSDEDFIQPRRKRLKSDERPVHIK", "test": "Binding affinity to human partial length TRIM33 phd bromodomain (D882 to A1087 residues) expressed in bacterial expression system by BROMOscan assay", "how_it_was_run": "as §1"}, "[16]": {"target": "Bromodomain and WD repeat-containing protein 1 (Homo sapiens, UniProt Q9NSI6)", "test": "Binding affinity to human partial length WDR9 bromodomain 2 (A1310 to E1430 residues) expressed in bacterial expression system by BROMOscan assay", "how_it_was_run": "as §1"}, "[17]": {"test": "Growth inhibition of fulvestrant-resistant human MCF7:CFR 3D spheroid cells at 100 nM supplemented with fresh medium containing compound every 2 to 3 days for 9 days by celltitre-glo assay relative to control", "assay_type": "functional", "how_it_was_run": "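MCF-7:CFR cells seeded at 1000 cells/well in ultralow-attachment round-bottom plates and grown 24 h untreated as spheroids. Half the medium then replaced with 2× treatment medium, repeated every 2–3 days. Viability read by CellTiter-Glo 3D luminescence at day 9 and normalized to blank (medium plus reagent).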"}, "[18]": {"test": "Growth inhibition of tamoxifen-sensitive human MCF7:WS8 cells measured after 5 days by Hoechst 33342 dye based imaging analysis", "assay_type": "functional", "conditions": "MCF7:WS8, 120 h", "how_it_was_run": "(§2)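 Cells seeded at 2000/well in their maintenance medium, treated once the next day with compound (0.1 nM–10 μM; 0.1% DMSO final). Day 5 Hoechst 33342 staining with imaging count. Survival normalized to DMSO (100%) and JQ1 3 μM (0%). IC50 given as mean ± SEM from at least two passages, each in triplicate.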"}, "[19]": {"test": "Growth inhibition of tamoxifen-resistant human MCF7:5C cells measured after 5 days by Hoechst 33342 dye based imaging analysis", "assay_type": "functional", "conditions": "120 h", "how_it_was_run": "as §2"}, "[20]": {"system": "MCF7:TAM1", "test": "Growth inhibition of tamoxifen-resistant human MCF7:TAM1 cells measured after 5 days by Hoechst 33342 dye based imaging analysis", "assay_type": "functional, cell-based", "conditions": "MCF7:TAM1, 120 h", "how_it_was_run": "as §2"}, "[21]": {"system": "T47D", "test": "Growth inhibition of tamoxifen-sensitive human T47D cells measured after 5 days by Hoechst 33342 dye based imaging analysis", "assay_type": "functional, cell-based", "conditions": "120 h", "how_it_was_run": "as §2"}, "[22]": {"test": "Growth inhibition of human T47D:TDG cells harboring ESR1 D538G mutant measured after 5 days by Hoechst 33342 dye based imaging analysis", "assay_type": "functional", "conditions": "120 h", "how_it_was_run": "as §2"}, "[23]": {"test": "Growth inhibition of tamoxifen and palbociclib-resistant human MCF7:CPR cells measured after 5 days by Hoechst 33342 dye based imaging analysis", "assay_type": "functional", "conditions": "120 h", "how_it_was_run": "as §2"}, "[24]": {"target": "Cytochrome P450 3A4 (Homo sapiens, UniProt P08684)", "sequence (P08684 whole entry)": "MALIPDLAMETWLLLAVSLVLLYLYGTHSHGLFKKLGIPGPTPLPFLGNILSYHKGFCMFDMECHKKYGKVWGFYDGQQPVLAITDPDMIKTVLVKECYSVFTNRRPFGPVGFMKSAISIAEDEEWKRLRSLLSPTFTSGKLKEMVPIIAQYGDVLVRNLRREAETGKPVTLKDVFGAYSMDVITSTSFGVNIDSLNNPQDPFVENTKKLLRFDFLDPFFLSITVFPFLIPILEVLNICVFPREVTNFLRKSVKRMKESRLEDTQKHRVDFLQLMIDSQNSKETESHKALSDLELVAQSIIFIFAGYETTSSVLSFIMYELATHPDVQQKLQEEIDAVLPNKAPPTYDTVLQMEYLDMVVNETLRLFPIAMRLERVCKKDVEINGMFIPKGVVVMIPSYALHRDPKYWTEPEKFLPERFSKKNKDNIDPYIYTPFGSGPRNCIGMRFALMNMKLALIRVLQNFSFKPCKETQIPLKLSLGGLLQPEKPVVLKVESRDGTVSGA", "test": "Inhibition of human CYP3A4", "assay_type": "ADME"}},
  "data": [
    {"smiles": "CCS(=O)(=O)Nc1cc(-c2cn(C)c3c(=O)[nH]ccc23)cc2c1ccn2C(C)(c1ccccn1)c1ccccn1", "values": [
      {"measurement": "IC50", "setting": "[1]", "value": 0.9, "unit": "nM"},
      {"measurement": "Kd", "setting": "[2]", "value": "> 10000", "unit": "nM"},
      {"measurement": "Kd", "setting": "[3]", "value": "> 10000", "unit": "nM"},
      {"measurement": "Kd", "setting": "[4]", "value": "> 10000", "unit": "nM"},
      {"measurement": "Kd", "setting": "[5]", "value": "> 10000", "unit": "nM"},
      {"measurement": "Kd", "setting": "[6]", "value": "> 10000", "unit": "nM"},
      {"measurement": "Kd", "setting": "[7]", "value": "> 10000", "unit": "nM"},
      {"measurement": "Kd", "setting": "[8]", "value": "> 10000", "unit": "nM"},
      {"measurement": "Kd", "setting": "[9]", "value": "> 10000", "unit": "nM"},
      {"measurement": "Kd", "setting": "[10]", "value": "> 10000", "unit": "nM"},
      {"measurement": "Kd", "setting": "[11]", "value": "> 10000", "unit": "nM"},
      {"measurement": "Kd", "setting": "[12]", "value": "> 10000", "unit": "nM"},
      {"measurement": "Kd", "setting": "[13]", "value": "> 10000", "unit": "nM"},
      {"measurement": "Kd", "setting": "[14]", "value": "> 10000", "unit": "nM"},
      {"measurement": "Kd", "setting": "[15]", "value": "> 10000", "unit": "nM"},
      {"measurement": "Kd", "setting": "[16]", "value": "> 10000", "unit": "nM"},
      {"measurement": "growth inhibition (GI)", "setting": "[17]", "value": 100, "unit": "%"},
      {"measurement": "IC50", "setting": "[18]; read-out: IC50", "value": "< 10", "unit": "nM"},
      {"measurement": "IC50", "setting": "[18]; read-out: pIC50 (converted)", "value": 3.98, "unit": "nM"},
      {"measurement": "IC50", "setting": "[19]; read-out: IC50", "value": "< 10", "unit": "nM"},
      {"measurement": "IC50", "setting": "[19]; read-out: pIC50 (converted)", "value": 2, "unit": "nM"},
      {"measurement": "IC50", "setting": "[20]; read-out: IC50", "value": "< 10", "unit": "nM"},
      {"measurement": "IC50", "setting": "[20]; read-out: pIC50 (converted)", "value": 3.16, "unit": "nM"},
      {"measurement": "IC50", "setting": "[21]; read-out: IC50", "value": "< 10", "unit": "nM"},
      {"measurement": "IC50", "setting": "[21]; read-out: pIC50 (converted)", "value": 3.16, "unit": "nM"},
      {"measurement": "IC50", "setting": "[22]; read-out: IC50", "value": "< 10", "unit": "nM"},
      {"measurement": "IC50", "setting": "[22]; read-out: pIC50 (converted)", "value": 6.31, "unit": "nM"},
      {"measurement": "IC50", "setting": "[23]", "value": "< 10", "unit": "nM"},
      {"measurement": "IC50", "setting": "[24]", "value": "≥ 10000", "unit": "nM"}
    ]}
  ]
}
